Experiment [1] has as its system U87MG cells. The experiment is described as follows: MTT cell proliferation assay. The experiment is classed as cell-based. The settings on record: read-out: Anti-proliferative activity IC50, U87MG.
Experiment [2] concerns T98G cells. The experiment is described as follows: MTT cell proliferation assay. The following applies: read-out: Anti-proliferative activity IC50, T98G. The experiment is classed as cell-based. For orientation: Tetrazolium dyes change colour on reduction, which living cells bring about.
Experiment [3] has as its system U251 xenografts. The experiment is described as follows: U251 xenograft antitumor activity. The following applies: mice; oral; 30 mg/kg; 21 days. Format: in vivo. The gist of the method: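 SPF nude mice, 6–8 weeks old, with subcutaneous U251 xenografts; test compound or reference inhibitors given orally at 30 mg/kg, normal saline as vehicle control, analysed at 21 days. Tumor volume, tumor weight and body weight tracked; tumors immunostained for MDM2, P53, P21, pCDK4, pRB and Ki-67, plus TUNEL immunofluorescence, scored as percent positive cells; mean ± SD.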

Experiment [4] relates to U251 cells. The experiment is described as follows: MTT cell proliferation assay. The following applies: read-out: Anti-proliferative activity IC50, U251. The experiment is classed as cell-based.
For experiment [5], the system named is MDM2 and CDK4. The experiment is described as follows: TR-FRET inhibition at concentrations below 1.0 μmol/L. The experiment is classed as biochemical. The settings on record: target per compound not stated. On the technique in general: In TR-FRET formats the signal depends on donor and acceptor labels being close together.
Experiment [6] has as its target MDM2 (Homo sapiens, UniProt Q00987). The experiment is described as follows: TR-FRET. The experiment is classed as binding. The settings on record: for inhibition at 1 µM: read-out: Inhibition rate at 1.0 μmol/L, MDM2.
Where [7] appears, read: 24-h incubation, MTT, mutated P53.

Like-named read-outs stand apart in the source and are kept apart here.

Chain of MDM2 (Q00987 whole entry): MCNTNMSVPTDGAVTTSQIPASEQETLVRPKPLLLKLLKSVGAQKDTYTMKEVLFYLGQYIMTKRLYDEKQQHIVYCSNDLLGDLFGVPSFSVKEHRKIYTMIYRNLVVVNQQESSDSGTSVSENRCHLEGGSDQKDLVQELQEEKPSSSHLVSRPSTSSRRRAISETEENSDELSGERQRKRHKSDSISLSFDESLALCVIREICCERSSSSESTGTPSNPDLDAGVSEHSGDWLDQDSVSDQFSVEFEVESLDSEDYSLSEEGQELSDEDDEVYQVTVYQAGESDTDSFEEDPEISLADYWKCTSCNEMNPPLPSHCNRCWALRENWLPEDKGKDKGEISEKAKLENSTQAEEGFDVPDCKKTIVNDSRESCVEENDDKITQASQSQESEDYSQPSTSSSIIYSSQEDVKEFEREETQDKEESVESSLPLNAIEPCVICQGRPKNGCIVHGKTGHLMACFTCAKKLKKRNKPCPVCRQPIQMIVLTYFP

As usually defined, the IC50 is the concentration that inhibits the measured activity by half. Take `CC(=O)c1c(C)c2cnc(Nc3ccc(N4CCNCC4)cn3)nc2n(C2CCCC2)c1=O` [Palbociclib, palbociclib, reference compound]: the IC50 is 26.4 ± 3.8 µM in experiment [1] (Homo sapiens, U-87 MG, 24 h); 29.5 ± 4.5 µM in experiment [2] (Homo sapiens, T98G, 24 h); 18.9 ± 2.4 µM in experiment [4] (Homo sapiens, U-251, 24 h). In addition, the tumor growth entry in experiment [3] is recorded as “potently inhibited tumor growth”.

Regarding `COc1ccc(C2=N[C@@H](c3ccc(Cl)cc3)[C@@H](c3ccc(Cl)cc3)N2C(=O)N2CCNC(=O)C2)c(OC(C)C)c1` [Nutlin-3a, nutlin-3a, reference compound], the IC50 in experiment [1] (24-h incubation, MTT, wild-type P53) was 25.3 ± 2.5 µM; in experiment [2] (setting [7]), greater than 50 µM; in experiment [4] (setting [7]), greater than 50 µM. In addition, in experiment [5], the “inhibition at concentrations below 1.0 μmol/L” value is recorded as 40% to 20%. Also, the tumor growth result in experiment [3] was “potently inhibited tumor growth”.

Consider `CCOC(=O)[C@H]1Cc2c(cc([N+](=O)[O-])cc2[N+](=O)[O-])[C@H](O)[C@]12C(=O)Nc1ccc(F)cc12` [4b′, Ethyl (1′S,3S,3′S)-5-fluoro-1′-hydroxy-5′,7′-dinitro-2-oxo-3′,4′-dihydro-1′H-spiro[indoline-3,2′-naphthalene]-3′-carboxylate], for which the IC50 in experiment [1] (Homo sapiens, U-87 MG, 24 h) was greater than 50 µM; in experiment [2] (Homo sapiens, T98G, 24 h), greater than 50 µM; in experiment [4] (Homo sapiens, U-251, 24 h), greater than 50 µM. The inhibition at 1 µM in experiment [6] is 55.6%.

As to `CCOC(=O)[C@H]1Cc2c(cc([N+](=O)[O-])cc2[N+](=O)[O-])[C@H](O)[C@]12C(=O)Nc1ccc(Cl)cc12` [4d′, Ethyl (1′S,3S,3′S)-5-chloro-1′-hydroxy-5′,7′-dinitro-2-oxo-3′,4′-dihydro-1′H-spiro[indoline-3,2′-naphthalene]-3′-carboxylate], the IC50 was 60.4 µM in experiment [1] (Homo sapiens, U-87 MG, 24 h); greater than 50 µM in experiment [2] (Homo sapiens, T98G, 24 h); 1800 ± 120 nM in experiment [6]; greater than 50 µM in experiment [4] (Homo sapiens, U-251, 24 h). Moreover, the inhibition at 1 µM in experiment [6] is 54.2%.

As to `COc1ccc(C(=O)[C@H]2Cc3c(cc([N+](=O)[O-])cc3[N+](=O)[O-])[C@@H](O)[C@@]23C(=O)Nc2ccccc23)cc1` [4p, (1′R,3R,3′S)-1′-Hydroxy-3′-(4-methoxybenzoyl)-5′,7′-dinitro-3′,4′-dihydro-1′H-spiro[indoline-3,2′-naphthalen]-2-one], the IC50 was found to be 39.9 ± 4.2 µM in experiment [1] (Homo sapiens, U-87 MG, 24 h); 45.9 ± 8.1 µM in experiment [2] (Homo sapiens, T98G, 24 h); 43.2 ± 5.9 µM in experiment [4] (Homo sapiens, U-251, 24 h). Further, the inhibition at 1 µM in experiment [6] was 35.7 ± 4.9%.

Take `CCOC(=O)[C@H]1Cc2c(cc([N+](=O)[O-])cc2[N+](=O)[O-])[C@@H](O)[C@@]12C(=O)Nc1cc(Br)ccc12` [4h, Ethyl (1′R,3R,3′S)-6-bromo-1′-hydroxy-5′,7′-dinitro-2-oxo-3′,4′-dihydro-1′H-spiro[indoline-3,2′-naphthalene]-3′-carboxylate]: the IC50 came out at 20.4 ± 3.3 µM in experiment [1] (Homo sapiens, U-87 MG, 24 h); 14.4 ± 2.8 µM in experiment [2] (Homo sapiens, T98G, 24 h); 18.3 ± 1.5 µM in experiment [4] (Homo sapiens, U-251, 24 h). Also, the inhibition at 1 µM in experiment [6] was 76.7 ± 5.2%.

On to `CCOC(=O)[C@H]1Cc2c(cc([N+](=O)[O-])cc2[N+](=O)[O-])[C@@H](O)[C@@]12C(=O)Nc1ccc(F)cc12` [4b, Ethyl (1′R,3R,3′S)-5-fluoro-1′-hydroxy-5′,7′-dinitro-2-oxo-3′,4′-dihydro-1′H-spiro[indoline-3,2′-naphthalene]-3′-carboxylate], for which the IC50 in experiment [1] (Homo sapiens, U-87 MG, 24 h) was found to be 25.7 ± 1.4 µM; in experiment [2] (Homo sapiens, T98G, 24 h) it was 49 ± 6.3 µM; in experiment [4] (Homo sapiens, U-251, 24 h), 32.6 ± 3.5 µM. Moreover, the inhibition at 1 µM in experiment [6] was 81.4 ± 10.2%.

As to `CCOC(=O)[C@H]1Cc2c(cc([N+](=O)[O-])cc2[N+](=O)[O-])[C@@H](O)[C@@]12C(=O)Nc1ccc(Br)cc12` [4g, Ethyl (1′R,3R,3′S)-5-bromo-1′-hydroxy-5′,7′-dinitro-2-oxo-3′,4′-dihydro-1′H-spiro[indoline-3,2′-naphthalene]-3′-carboxylate], the IC50 in experiment [1] (Homo sapiens, U-87 MG, 24 h) is 4.9 ± 0.5 µM; in experiment [2] (Homo sapiens, T98G, 24 h) it was 9.5 ± 0.7 µM; in experiment [6], 280 ± 60 nM; in experiment [4] (Homo sapiens, U-251, 24 h), 8.6 ± 0.6 µM. Moreover, in experiment [6], the inhibition at 1 µM was 92.3 ± 11.2%.

Turning to `CCOC(=O)[C@H]1Cc2c(cc([N+](=O)[O-])cc2[N+](=O)[O-])[C@H](O)[C@]12C(=O)Nc1ccc(Br)cc12` [4g′, Ethyl (1′S,3S,3′S)-5-bromo-1′-hydroxy-5′,7′-dinitro-2-oxo-3′,4′-dihydro-1′H-spiro[indoline-3,2′-naphthalene]-3′-carboxylate], the IC50 in experiment [1] (Homo sapiens, U-87 MG, 24 h) was greater than 50 µM; in experiment [2] (Homo sapiens, T98G, 24 h) it was greater than 50 µM; in experiment [6] it was 2500 ± 300 nM; in experiment [4] (Homo sapiens, U-251, 24 h), greater than 50 µM. Also, the inhibition at 1 µM in experiment [6] was 51.9%.

As to `CCOC(=O)[C@H]1Cc2c(cc([N+](=O)[O-])cc2[N+](=O)[O-])[C@@H](O)[C@@]12C(=O)Nc1cc(Cl)ccc12` [4e, Ethyl (1′R,3R,3′S)-6-chloro-1′-hydroxy-5′,7′-dinitro-2-oxo-3′,4′-dihydro-1′H-spiro[indoline-3,2′-naphthalene]-3′-carboxylate], the IC50 in experiment [1] (Homo sapiens, U-87 MG, 24 h) is 19.2 ± 4.4 µM; in experiment [2] (Homo sapiens, T98G, 24 h), 22.5 ± 4.2 µM; in experiment [4] (Homo sapiens, U-251, 24 h) it was 28.6 ± 2.9 µM. Further, the inhibition at 1 µM in experiment [6] is 76.4 ± 6%.

Turning to `O=C(c1ccc(Br)cc1)[C@H]1Cc2c(cc([N+](=O)[O-])cc2[N+](=O)[O-])[C@@H](O)[C@@]12C(=O)Nc1ccccc12` [4o, (1′R,3R,3′S)-3′-(4-Bromobenzoyl)-1′-hydroxy-5′,7′-dinitro-3′,4′-dihydro-1′H-spiro[indoline-3,2′-naphthalen]-2-one], the IC50 stood at 41.6 ± 4.3 µM in experiment [1] (Homo sapiens, U-87 MG, 24 h); 45.7 ± 6.7 µM in experiment [2] (Homo sapiens, T98G, 24 h); 44.2 ± 4.6 µM in experiment [4] (Homo sapiens, U-251, 24 h). In addition, the inhibition at 1 µM in experiment [6] worked out at 47.1 ± 5.8%.

With `O=C(c1ccc(Cl)c(Cl)c1)[C@H]1Cc2c(cc([N+](=O)[O-])cc2[N+](=O)[O-])[C@@H](O)[C@@]12C(=O)Nc1ccccc12` [4n, (1′R,3R,3′S)-3′-(3,4-Dichlorobenzoyl)-1′-hydroxy-5′,7′-dinitro-3′,4′-dihydro-1′H-spiro[indoline-3,2′-naphthalen]-2-one], the IC50 in experiment [1] (Homo sapiens, U-87 MG, 24 h) stood at 34.9 ± 2.62 µM; in experiment [2] (Homo sapiens, T98G, 24 h), 32.5 ± 2.9 µM; in experiment [4] (Homo sapiens, U-251, 24 h), 25.9 ± 3.5 µM. In experiment [6], the inhibition at 1 µM was 38.4 ± 2.7%.

These data come from publication PMC7488488 (Acta Pharmaceutica Sinica. B, 2019).
